Assays:
[1] = test system: MPTP-treated parkinsonian macaques; assay: PDE9i - L-DOPA co-administration trial in MPTP parkinsonian macaques; assay type: in vivo, Macaca Mulatta and Fascicularis; conditions: L-DOPA suboptimal dose s.c. alone, typical average
[2] = Plasma pharmacokinetics in awake macaques; assay type: in vivo, Macaca Mulatta and Fascicularis; conditions: suboptimal L-DOPA + PDE9i 5 mg/kg vs PDE9i vehicle
In short: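 Two awake, chair-trained MPTP-parkinsonian macaques from the behavioural cohort were restrained unsedated. Test compound (s.c., 5 mg/kg, or 0 mg/kg vehicle) was given with each animal's sub-optimal s.c. L-DOPA methyl ester/benserazide dose. Saphenous vascular-port blood was drawn pre-injection and at 60, 120 and 180 min. Each treatment was given twice, and samples were processed in duplicate. Plasma was stored at −80°C for LC/MS.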

[3] = test system: MPTP-treated parkinsonian macaques; assay: L-Dopa responses of the parkinsonian macaques; assay type: in vivo, Macaca Mulatta and Fascicularis
[4] = test system: L-DOPA-induced abnormal involuntary movements; conditions: rodents; ref Giorgi et al., 2008; Picconi et al., 2011; cited from earlier work
PDE 9, 10, and 11 = conditions: cited from earlier work
PDE 5 and 6 = conditions: cited from earlier work

plasma levels of L-DOPA with PDE9i addition [2] | LID (dyskinesia score at peak-dose effect of L-dopa) ([3]; monkey 1, scale 0 to 27) | LID (dyskinesia score at peak-dose effect of L-dopa) ([3]; monkey 2, scale 0 to 27) | LID (dyskinesia score at peak-dose effect of L-dopa) ([3]; monkey 3, scale 0 to 27) | LID (dyskinesia score at peak-dose effect of L-dopa) ([3]; monkey 4, scale 0 to 27) | LID (dyskinesia score at peak-dose effect of L-dopa) ([3]; monkey 5, scale 0 to 27) | LID (dyskinesia score at peak-dose effect of L-dopa) ([3]; monkey 6, scale 0 to 27) | Compound | response duration ("on" state) [1] [min] | MDS ON (motor disability score at the peak-dose effect of L-dopa) ([3]; monkey 1, scale 0 to 39, MDS OFF 17) | MDS ON (motor disability score at the peak-dose effect of L-dopa) ([3]; monkey 2, scale 0 to 39, MDS OFF 17) | MDS ON (motor disability score at the peak-dose effect of L-dopa) ([3]; monkey 3, scale 0 to 39, MDS OFF 19) | MDS ON (motor disability score at the peak-dose effect of L-dopa) ([3]; monkey 4, scale 0 to 39, MDS OFF 22) | MDS ON (motor disability score at the peak-dose effect of L-dopa) ([3]; monkey 5, scale 0 to 39, MDS OFF 23) | MDS ON (motor disability score at the peak-dose effect of L-dopa) ([3]; monkey 6, scale 0 to 39, MDS OFF 23.5) | L-DOPA-induced abnormal involuntary movements [4] | affinity for PDE 9, 10, and 11 (PDE 9, 10, and 11) | affinity for PDE 5 and 6 (PDE 5 and 6)
remained unchanged | 13 | 11.5 | 10 | 9 | 7 | 11 | N[C@@H](Cc1ccc(O)c(O)c1)C(=O)O [L-DOPA] | ~100 | 1.5 | 1.5 | 3.5 | 4.5 | 8.5 | 3.5 |  |  | 
 |  |  |  |  |  |  | CCCOc1ccccc1-c1nc2nn[nH]c2c(=O)[nH]1 [zaprinast] |  |  |  |  |  |  |  | reduction of L-DOPA-induced abnormal involuntary movements | weak | moderate

Source: paper PMC11698471 (Neuropharmacology, 2022)
